Published values gathered from unrelated publications.
Lines come from different studies, so protocols differ. In brackets after ≈: the same amount, converted by molar mass.
Organism: Pichia kudriavzevii
Effect on: microbial growth
Strain: ATCC6258

Compound	technique	time	MIC [µg/mL]
CCCCCOc1c(OC)cc(NC(C)CCCNC(=O)C(N)Cc2cc3ccccc3[nH]2)c2nc(C(C)(C)C)ccc12 (stereo not shown)			10 (≈ 17 µM)
CC1(C)CC[C@]2(C(=O)O)CC[C@]3(C)C(=CC[C@@H]4[C@@]5(C)CC[C@H](O)C(C)(C)[C@@H]5CC[C@]43C)[C@@H]2C1	broth dilution	48 h	500 (≈ 1090 µM)
CCCCCN1CCN(CC(O)(Cn2cncn2)c2ccc(F)cc2F)CC1 (stereo not shown)	broth dilution	48 h	> 31.3
C=C(C)[C@@H]1CC[C@]2(C)CC[C@]3(C)[C@H](CC[C@@H]4[C@@]5(C)CCC(=O)C(C)(C)[C@@H]5CC[C@]43C)[C@@H]12	broth dilution	48 h	500 (≈ 1180 µM)
C[C@@H]1[C@H](O)[C@@H](C)/C=C/C=C/C=C/C=C/C=C/C=C/C=C/[C@H](O[C@@H]2O[C@H](C)[C@@H](O)[C@H](N)[C@@H]2O)C[C@@H]2O[C@](O)(C[C@@H](O)C[C@@H](O)[C@H](O)CC[C@@H](O)C[C@@H](O)CC(=O)O[C@H]1C)C[C@H](O)[C@H]2C(=O)O	broth dilution		0.5 (≈ 0.541 µM)
C=C(C)[C@@H]1CC[C@]2(C(=O)O)CC[C@]3(C)[C@H](CC[C@@H]4[C@@]5(C)CC[C@H](O)C(C)(C)[C@@H]5CC[C@]43C)[C@@H]12	broth dilution	48 h	250 (≈ 547 µM)
CCCCCCOc1c(OC)cc(NC(C)CCCN)c2nc(C(C)(C)C)cc(C)c12 (stereo not shown)			5 (≈ 11.6 µM)
OC(CNCCN1CCOCC1)(Cn1cncn1)c1ccc(F)cc1F (stereo not shown)	broth dilution	48 h	> 31.3
C[C@@H]1[C@H](O)[C@@H](C)/C=C/C=C/C=C/C=C/C=C/C=C/C=C/[C@H](O[C@@H]2O[C@H](C)[C@@H](O)[C@H](N)[C@@H]2O)C[C@@H]2O[C@](O)(C[C@@H](O)C[C@@H](O)[C@H](O)CC[C@@H](O)C[C@@H](O)CC(=O)O[C@H]1C)C[C@H](O)[C@H]2C(=O)O			1.25 (≈ 1.35 µM)
CCCCCCCCCCCN1CCNCC1	broth dilution	48 h	7.8 (≈ 32.4 µM)
